Experimental data as given in ChEMBL document CHEMBL3259631, “Identification of the first potent, selective and bioavailable PPARα antagonist” (Bioorg Med Chem Lett, 2014).
≈ marks a conversion by molar mass, not a printed value. Calls of active or inactive are those of the source. No cut-off for these calls is given here.

Key:
[1] = target: T1, Peroxisome proliferator-activated receptor alpha (Homo sapiens, UniProt Q07869); test: Agonist activity at human PPAR-alpha
T1 sequence (Q07869 whole entry): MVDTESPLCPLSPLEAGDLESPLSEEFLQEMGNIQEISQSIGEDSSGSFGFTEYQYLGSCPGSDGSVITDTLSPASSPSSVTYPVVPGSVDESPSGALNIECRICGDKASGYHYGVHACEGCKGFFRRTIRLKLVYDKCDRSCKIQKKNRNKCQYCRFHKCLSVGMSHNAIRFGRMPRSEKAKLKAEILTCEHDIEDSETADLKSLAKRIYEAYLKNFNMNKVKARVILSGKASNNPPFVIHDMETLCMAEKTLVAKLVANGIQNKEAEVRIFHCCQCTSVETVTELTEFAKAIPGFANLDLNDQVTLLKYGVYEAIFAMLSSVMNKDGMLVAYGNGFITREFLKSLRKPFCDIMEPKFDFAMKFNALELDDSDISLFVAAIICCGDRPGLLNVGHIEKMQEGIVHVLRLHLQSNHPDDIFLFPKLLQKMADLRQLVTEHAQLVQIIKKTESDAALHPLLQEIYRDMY

[2] = AUC in CD-1 mouse at 30 mg/kg, ip; format: ADME, organism-based; parameters: dose 30 mg/kg, route intraperitoneal; settings: plasma
Procedure, shortened: (§1)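 Mouse pharmacokinetics in CD1 mice given a single intraperitoneal dose of 30 mpk, formulated in saline or in 98% saline/2% tween.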

[3] = Cmax in CD-1 mouse at 30 mg/kg, ip after 1 hr; format: ADME, organism-based; parameters: dose 30 mg/kg, route intraperitoneal; settings: in vivo; procedure, shortened: as §1
[4] = Solubility of the compound in aqueous buffer at pH 7.4 after 24 hrs by LC-MS/MS analysis; format: physicochemical
Procedure, shortened: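 Compound from a 10 mM DMSO stock was added to pH 7.4 buffer, vortexed 2 min, then shaken on an orbital shaker for 24 h at room temperature. Samples were then vacuum-filtered through a polycarbonate membrane before measurement.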

[5] = target: T2, Thyroid hormone receptor beta (Homo sapiens, UniProt P10828); test: Inhibition of human thyroid hormone receptor-beta
T2 sequence (P10828 whole entry): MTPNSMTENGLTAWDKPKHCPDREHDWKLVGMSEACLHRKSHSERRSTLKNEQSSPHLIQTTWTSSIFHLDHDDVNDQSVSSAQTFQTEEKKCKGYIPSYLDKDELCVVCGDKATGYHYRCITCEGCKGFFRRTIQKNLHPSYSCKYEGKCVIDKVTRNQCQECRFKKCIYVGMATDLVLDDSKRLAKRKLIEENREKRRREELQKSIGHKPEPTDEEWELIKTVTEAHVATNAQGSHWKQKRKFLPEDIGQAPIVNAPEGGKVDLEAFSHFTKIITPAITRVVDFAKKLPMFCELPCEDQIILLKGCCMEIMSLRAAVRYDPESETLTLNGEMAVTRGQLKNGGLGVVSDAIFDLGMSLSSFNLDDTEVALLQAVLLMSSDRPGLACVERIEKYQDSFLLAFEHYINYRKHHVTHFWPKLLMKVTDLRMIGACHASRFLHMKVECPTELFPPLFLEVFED

[6] = target: Estrogen receptor beta (Homo sapiens, UniProt Q92731); test: Inhibition of human estrogen receptor beta
[7] = target: T3, Peroxisome proliferator-activated receptor delta (Homo sapiens, UniProt Q03181); test: Inhibition of human PPAR-delta
T3 sequence (Q03181 whole entry): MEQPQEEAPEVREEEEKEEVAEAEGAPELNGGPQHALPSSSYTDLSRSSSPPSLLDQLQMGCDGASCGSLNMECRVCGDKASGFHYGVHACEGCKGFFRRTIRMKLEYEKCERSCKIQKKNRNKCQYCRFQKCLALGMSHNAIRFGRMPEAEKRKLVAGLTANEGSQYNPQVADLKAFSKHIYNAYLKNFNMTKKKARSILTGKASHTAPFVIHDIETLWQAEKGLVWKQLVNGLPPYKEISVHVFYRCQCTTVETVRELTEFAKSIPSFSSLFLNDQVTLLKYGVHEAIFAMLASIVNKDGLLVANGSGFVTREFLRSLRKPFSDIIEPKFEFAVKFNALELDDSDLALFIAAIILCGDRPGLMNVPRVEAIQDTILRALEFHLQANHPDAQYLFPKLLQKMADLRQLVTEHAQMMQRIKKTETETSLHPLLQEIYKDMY

[8] = target: T4, Peroxisome proliferator-activated receptor gamma (Homo sapiens, UniProt P37231); test: Inhibition of human PPAR-gamma
T4 sequence (P37231 whole entry): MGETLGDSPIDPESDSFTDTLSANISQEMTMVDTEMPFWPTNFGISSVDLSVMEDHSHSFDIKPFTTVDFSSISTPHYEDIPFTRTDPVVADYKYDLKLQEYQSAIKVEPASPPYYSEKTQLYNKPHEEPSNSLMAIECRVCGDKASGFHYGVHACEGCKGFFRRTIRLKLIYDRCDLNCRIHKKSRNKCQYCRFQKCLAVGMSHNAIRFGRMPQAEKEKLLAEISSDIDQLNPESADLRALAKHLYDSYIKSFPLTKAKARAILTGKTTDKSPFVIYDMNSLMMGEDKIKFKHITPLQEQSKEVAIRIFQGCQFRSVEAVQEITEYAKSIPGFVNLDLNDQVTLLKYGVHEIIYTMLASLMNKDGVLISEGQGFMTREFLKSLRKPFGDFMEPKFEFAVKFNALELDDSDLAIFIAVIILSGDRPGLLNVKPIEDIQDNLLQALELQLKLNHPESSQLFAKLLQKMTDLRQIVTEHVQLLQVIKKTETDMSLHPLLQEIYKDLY

[9] = target: T1, Peroxisome proliferator-activated receptor alpha; test: Antagonist activity at human PPAR-alpha assessed as inhibition of GW7647-induced effect after overnight incubation by cell-based luciferase reporter gene assay
[10] = test system: Plasma; test: Metabolic stability in mouse plasma assessed as compound remaining at 1 uM after 24 hrs by LC-MS/MS analysis; format: ADME, cell-free; settings: 24 h, 1 µM
Procedure, shortened: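 A 30 mM DMSO stock was diluted to 100 µM in acetonitrile, then spiked into thawed mouse plasma (1 µM final) and incubated at 37 °C. Aliquots were precipitated in acetonitrile containing buspirone, shaken 5 min and centrifuged at 4000g for 10 min. Supernatant was analysed by LC-MS/MS. Percent remaining = concentration at each time / t0 concentration × 100; mean of at least three experiments.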

[11] = test system: Mus musculus; test: Reduction in plasma FGF21 level in C57Bl/6 mouse at 30 mg/kg, ip administered for 4 days followed by fasting for last 48 hrs measured 4 hrs post last dose by ELISA; format: functional, organism-based; parameters: dose 30 mg/kg
Procedure, shortened: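 C57Bl/6 mice received intraperitoneal drug or saline vehicle daily for four days, with 48 h fasting starting on day 2. Four hours after the final dose, blood was taken by terminal cardiac puncture into EDTA. Plasma FGF21 was measured by ELISA and compared against vehicle by t test.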

[12] = target: T1, Peroxisome proliferator-activated receptor alpha; test: Antagonist activity at GST-tagged PPAR-alpha (unknown origin) assessed as inhibition of GW7647-induced effect after 2 hrs by TR-FRET assay
[13] = target: T5, Glucocorticoid receptor (Homo sapiens, UniProt P04150); test: Inhibition of human glucocorticoid receptor
T5 sequence (P04150 whole entry): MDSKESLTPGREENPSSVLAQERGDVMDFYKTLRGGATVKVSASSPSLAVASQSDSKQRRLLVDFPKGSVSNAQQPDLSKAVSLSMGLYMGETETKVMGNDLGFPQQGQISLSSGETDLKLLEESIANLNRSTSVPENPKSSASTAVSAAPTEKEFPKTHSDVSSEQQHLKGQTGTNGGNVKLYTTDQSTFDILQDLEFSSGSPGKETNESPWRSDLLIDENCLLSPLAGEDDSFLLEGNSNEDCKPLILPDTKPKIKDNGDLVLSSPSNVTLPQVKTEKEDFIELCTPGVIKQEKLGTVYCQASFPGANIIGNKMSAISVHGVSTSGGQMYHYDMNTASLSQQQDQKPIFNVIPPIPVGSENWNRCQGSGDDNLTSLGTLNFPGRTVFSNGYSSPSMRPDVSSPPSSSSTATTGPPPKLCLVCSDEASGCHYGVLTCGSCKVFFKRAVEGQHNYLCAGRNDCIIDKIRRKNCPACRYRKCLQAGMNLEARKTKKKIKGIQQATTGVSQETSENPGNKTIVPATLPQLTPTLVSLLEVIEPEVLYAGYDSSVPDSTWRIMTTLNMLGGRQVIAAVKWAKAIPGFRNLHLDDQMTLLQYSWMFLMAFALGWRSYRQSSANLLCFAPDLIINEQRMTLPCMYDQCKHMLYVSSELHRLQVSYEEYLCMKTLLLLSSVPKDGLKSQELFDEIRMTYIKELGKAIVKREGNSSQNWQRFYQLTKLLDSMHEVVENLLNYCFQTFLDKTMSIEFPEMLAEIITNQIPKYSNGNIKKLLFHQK

Sequence of Estrogen receptor beta (Q92731 whole entry): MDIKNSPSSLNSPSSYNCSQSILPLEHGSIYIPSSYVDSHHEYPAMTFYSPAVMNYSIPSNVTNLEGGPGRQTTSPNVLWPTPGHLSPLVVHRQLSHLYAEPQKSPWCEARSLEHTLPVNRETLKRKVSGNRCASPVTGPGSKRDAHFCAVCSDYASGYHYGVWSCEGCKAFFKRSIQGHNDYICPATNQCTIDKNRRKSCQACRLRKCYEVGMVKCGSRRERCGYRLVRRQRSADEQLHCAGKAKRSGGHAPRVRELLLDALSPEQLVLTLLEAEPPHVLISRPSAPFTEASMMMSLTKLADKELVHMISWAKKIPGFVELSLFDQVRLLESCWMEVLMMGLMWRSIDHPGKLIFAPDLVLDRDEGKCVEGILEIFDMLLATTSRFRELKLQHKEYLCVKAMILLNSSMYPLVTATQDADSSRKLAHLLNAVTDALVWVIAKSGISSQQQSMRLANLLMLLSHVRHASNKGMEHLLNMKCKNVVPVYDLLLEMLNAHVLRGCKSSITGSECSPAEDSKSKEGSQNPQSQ

- EC50 [1]: > 100 µM
- AUC [2]: 3400 ng·h/mL
- Cmax [3]: 1200 nM
- solubility at 24 h [4]: 1.5 µM (≈ 0.915 µg/mL)
- IC50 [5]: > 100 µM
- IC50 [6]: 15.2 µM
- IC50 [7]: 6 µM
- IC50 [8]: 15 µM
- IC50 [9]: 0.077 µM
- Stability [10]: 140.6%
- EC50 [12]: 1.4 µM
- IC50 [13]: 32.5 µM
SMILES: CCn1c(CCCc2ccc(-c3ccc(NS(=O)(=O)c4ccccc4)cn3)cc2)nn(Cc2ccc(C(C)(C)C)cc2)c1=O
- Activity [11]: Active
